Active and inactive are the calls of the source. No cut-off for these calls is given here.
What was measured:
[1] = tested on: Mus musculus; experiment: Hematotoxicity in B6D2F1 mouse assessed as RBC count at 120 mg/kg, po; format: organism-based; parameters: dose 120 mg/kg, route oral; details: in vivo
[2] = organism: Homo sapiens; experiment: Inhibition of human topoisomerase 2 at 50 uM by plasmid linearization assay
[3] = tested on: PC-3; experiment: Cell cycle arrest in PC3 cells assessed as accumulation at G2 phase at 10 uM after 72 hrs; format: functional, cell-based; details: Homo sapiens
How it was run: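 PC-3 or DU-145 cells treated for 72 h with 0, 1 or 10 µM. Cell-cycle distribution (G0/G1, S, G2/M) determined by propidium iodide staining.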

[4] = tested on: PC-3; experiment: Induction of apoptosis in human PC3 cells assessed as p53 activation; format: functional, cell-based
How it was run: (§1)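 PC-3 and DU-145 cells treated over 72 h at 1 and 10 µM, compared with untreated cells. p53, PARP cleavage and procaspase-3/-9 activation assessed by immunoblotting.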

[5] = target: T1, DNA topoisomerase 1 (Homo sapiens) (UniProt P11387); experiment: Inhibition of human topoisomerase 1 by DNA unwinding test
T1 sequence (whole entry): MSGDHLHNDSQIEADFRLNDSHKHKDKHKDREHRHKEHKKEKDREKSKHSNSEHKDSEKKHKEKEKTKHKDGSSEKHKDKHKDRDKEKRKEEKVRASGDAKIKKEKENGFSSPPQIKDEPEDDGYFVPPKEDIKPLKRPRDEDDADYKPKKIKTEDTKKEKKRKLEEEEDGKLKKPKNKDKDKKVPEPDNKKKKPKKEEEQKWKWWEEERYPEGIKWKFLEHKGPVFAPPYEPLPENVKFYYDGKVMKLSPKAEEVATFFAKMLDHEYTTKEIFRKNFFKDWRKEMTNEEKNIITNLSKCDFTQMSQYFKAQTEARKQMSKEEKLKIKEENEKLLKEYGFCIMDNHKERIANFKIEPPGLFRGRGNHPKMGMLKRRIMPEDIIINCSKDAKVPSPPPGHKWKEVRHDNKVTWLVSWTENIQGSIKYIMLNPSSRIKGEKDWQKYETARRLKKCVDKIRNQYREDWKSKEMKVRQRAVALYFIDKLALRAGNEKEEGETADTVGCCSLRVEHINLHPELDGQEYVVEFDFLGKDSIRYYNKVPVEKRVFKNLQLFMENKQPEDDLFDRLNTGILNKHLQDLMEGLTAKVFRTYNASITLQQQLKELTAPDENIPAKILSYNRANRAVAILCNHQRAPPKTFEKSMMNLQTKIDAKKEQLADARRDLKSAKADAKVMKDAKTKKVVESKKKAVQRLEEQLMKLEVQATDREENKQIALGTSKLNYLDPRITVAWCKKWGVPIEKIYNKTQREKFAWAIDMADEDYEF
How it was run: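 DNA unwinding assay: relaxed pBR322 plasmid converted to supercoiled form in presence of topoisomerase I; compounds at final 4–32 µM (one up to 15–55 µM); ethidium bromide-stained agarose gels; UC50 taken as concentration shifting relaxed band to midpoint between supercoiled and relaxed states.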

[6] = tested on: Mus musculus; experiment: Hematotoxicity in B6D2F1 mouse assessed as WBC count at 80 mg/kg, po; format: organism-based; parameters: dose 80 mg/kg, route oral; details: in vivo
[7] = tested on: Mus musculus; experiment: Hematotoxicity in B6D2F1 mouse assessed as platelet count at 160 mg/kg, po; format: organism-based; parameters: dose 160 mg/kg, route oral; details: in vivo
[8] = tested on: Mus musculus; experiment: Hematotoxicity in B6D2F1 mouse assessed as platelet count at 20 mg/kg, iv; format: organism-based; parameters: dose 20 mg/kg, route intravenous; details: in vivo
[9] = tested on: L1210; experiment: Antitumor activity in L1210 cells xenografted B6D2F1 mouse at 80 mg/kg, ip relative to control; format: functional; details: route intraperitoneal
How it was run: (§2)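 Mice grafted with L1210 leukaemia cells on day 0, then dosed i.p. four times weekly on days 1-4 and 8-11. Five mice per group. Outcome is %T/C, the median survival of treated over control. Kruskal-Wallis test followed by Dunn comparisons against control.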

[10] = tested on: L1210; experiment: Antitumor activity in L1210 cells xenografted B6D2F1 mouse at 160 mg/kg, ip relative to control; format: functional; details: route intraperitoneal; how it was run: as §2
[11] = tested on: DU-145; experiment: Induction of apoptosis in human DU145 cells assessed as PARP cleavage activation; format: functional, cell-based; how it was run: as §1
[12] = tested on: Mus musculus; experiment: Hematotoxicity in B6D2F1 mouse assessed as RBC count at 20 mg/kg, iv; format: organism-based; parameters: dose 20 mg/kg, route intravenous; details: in vivo
[13] = tested on: PC-3; experiment: Induction of apoptosis in human PC3 cells assessed as procaspase-9 activation; format: functional, cell-based; how it was run: as §1
[14] = tested on: L1210; experiment: Antitumor activity in L1210 cells xenografted B6D2F1 mouse at 40 mg/kg, ip relative to control; format: functional; details: route intraperitoneal; how it was run: as §2
[15] = target: DNA topoisomerase 2-alpha (Homo sapiens) (UniProt P11388); experiment: Inhibition of human topoisomerase 2-mediated kinetoplast DNA […] at 50 uM
Sequence of DNA topoisomerase 2-alpha (Homo sapiens) (P11388 whole entry): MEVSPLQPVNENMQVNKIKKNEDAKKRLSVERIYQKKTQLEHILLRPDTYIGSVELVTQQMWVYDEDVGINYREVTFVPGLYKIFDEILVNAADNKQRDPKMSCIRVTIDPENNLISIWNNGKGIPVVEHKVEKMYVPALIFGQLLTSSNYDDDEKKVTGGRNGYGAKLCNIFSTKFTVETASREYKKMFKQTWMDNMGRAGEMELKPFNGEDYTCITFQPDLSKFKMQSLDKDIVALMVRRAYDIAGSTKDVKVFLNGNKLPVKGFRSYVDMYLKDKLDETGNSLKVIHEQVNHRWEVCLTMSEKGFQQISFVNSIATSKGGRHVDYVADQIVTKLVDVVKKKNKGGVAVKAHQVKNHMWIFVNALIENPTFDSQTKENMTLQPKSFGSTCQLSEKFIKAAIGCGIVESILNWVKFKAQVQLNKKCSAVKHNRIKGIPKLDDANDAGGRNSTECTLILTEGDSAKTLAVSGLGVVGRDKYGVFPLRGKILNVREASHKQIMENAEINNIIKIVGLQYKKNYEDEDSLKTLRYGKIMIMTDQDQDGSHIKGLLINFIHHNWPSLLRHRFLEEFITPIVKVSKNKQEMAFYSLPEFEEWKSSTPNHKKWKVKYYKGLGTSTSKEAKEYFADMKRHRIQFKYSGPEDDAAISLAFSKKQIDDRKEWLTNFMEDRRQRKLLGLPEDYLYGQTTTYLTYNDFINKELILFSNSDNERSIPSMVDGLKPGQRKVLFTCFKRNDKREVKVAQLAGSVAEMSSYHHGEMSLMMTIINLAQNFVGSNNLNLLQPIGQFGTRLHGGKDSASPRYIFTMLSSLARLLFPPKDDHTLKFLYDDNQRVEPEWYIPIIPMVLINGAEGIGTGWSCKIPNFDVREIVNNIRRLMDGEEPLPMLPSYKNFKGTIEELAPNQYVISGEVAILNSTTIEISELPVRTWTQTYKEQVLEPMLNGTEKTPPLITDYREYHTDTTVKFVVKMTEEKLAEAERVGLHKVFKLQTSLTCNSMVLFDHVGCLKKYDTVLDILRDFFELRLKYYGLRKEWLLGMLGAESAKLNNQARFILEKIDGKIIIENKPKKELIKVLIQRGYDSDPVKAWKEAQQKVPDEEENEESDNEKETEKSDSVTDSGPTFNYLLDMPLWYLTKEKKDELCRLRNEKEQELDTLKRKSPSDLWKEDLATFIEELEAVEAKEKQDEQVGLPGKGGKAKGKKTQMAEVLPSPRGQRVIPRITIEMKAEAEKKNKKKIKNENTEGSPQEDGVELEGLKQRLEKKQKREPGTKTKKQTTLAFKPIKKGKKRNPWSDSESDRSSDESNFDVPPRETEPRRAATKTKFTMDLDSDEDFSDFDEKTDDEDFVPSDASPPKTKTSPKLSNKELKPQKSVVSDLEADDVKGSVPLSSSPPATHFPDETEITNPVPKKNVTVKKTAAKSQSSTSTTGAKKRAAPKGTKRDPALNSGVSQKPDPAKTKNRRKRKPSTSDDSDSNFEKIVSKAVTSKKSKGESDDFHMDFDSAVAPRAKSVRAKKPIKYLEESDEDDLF
How it was run: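 Topoisomerase II strand-passage activity by kDNA decatenation; compounds at 50 µM; catenated networks stay in wells, decatenated kDNA enters ethidium bromide-stained agarose gel; no-enzyme and no-drug reactions as controls.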

[16] = tested on: PC-3; experiment: Induction of apoptosis in human PC3 cells assessed as PARP cleavage activation; format: functional, cell-based; how it was run: as §1
[17] = tested on: Mus musculus; experiment: Hematotoxicity in B6D2F1 mouse assessed as RBC count at 10 mg/kg, iv; format: organism-based; parameters: dose 10 mg/kg; details: in vivo
[18] = tested on: Mus musculus; experiment: Hematotoxicity in B6D2F1 mouse assessed as WBC count at 20 mg/kg, iv; format: organism-based; parameters: dose 20 mg/kg, route intravenous; details: in vivo
[19] = tested on: Mus musculus; experiment: Hematotoxicity in B6D2F1 mouse assessed as platelet count at 40 mg/kg, iv; format: organism-based; parameters: dose 40 mg/kg, route intravenous; details: in vivo
[20] = tested on: PC-3; experiment: Induction of senescence in human PC3 cells; format: functional, cell-based
How it was run: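 SA-β-galactosidase staining of PC-3 and DU-145 prostate cancer cells after 72 h at 10 µM; adriamycin 20 nM as positive control; expressed as percentage of positively stained cells.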

[21] = Antiproliferative activity against Hs683 cells after 72 hrs by MTT assay; format: functional, cell-based, Homo sapiens, Hs 683; details: Homo sapiens, Hs 683, 72 h
How it was run: (§3)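 Cells cultured with each compound for three days; growth then read by the MTT colorimetric assay and reported as IC50 (µM).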

[22] = tested on: Mus musculus; experiment: Hematotoxicity in B6D2F1 mouse assessed as platelet count at 80 mg/kg, po; format: organism-based; parameters: dose 80 mg/kg, route oral; details: in vivo
[23] = tested on: LoVo; experiment: Antiproliferative activity against LoVo cells after 72 hrs by MTT assay; format: functional, cell-based, Homo sapiens; details: Homo sapiens, LoVo, 72 h; how it was run: as §3
[24] = tested on: DU-145; experiment: Induction of apoptosis in human DU145 cells assessed as p53 activation; format: functional, cell-based; how it was run: as §1
[25] = tested on: A549; experiment: Antiproliferative activity against A549 cells after 72 hrs by MTT assay; format: functional, cell-based, Homo sapiens; details: Homo sapiens, A549, 72 h; how it was run: as §3
[26] = tested on: PC-3; experiment: Induction of apoptosis in human PC3 cells assessed as procaspase-8 activation; format: functional, cell-based
[27] = tested on: Mus musculus; experiment: Hematotoxicity in B6D2F1 mouse assessed as RBC count at 80 mg/kg, po; format: organism-based; parameters: dose 80 mg/kg, route oral; details: in vivo
[28] = Toxicity in ip dosed B6D2F1 mouse; format: organism-based; details: in vivo
How it was run: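 Acute MTD was set by a single i.p. dose to groups of three healthy female B6D2F1 mice, at 2.5, 5, 10, 20, 40, 80 and 160 mg/kg. The MTD is the dose just below the lowest dose that killed at least one mouse.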

[29] = tested on: PC-3; experiment: Induction of apoptosis in human PC3 cells at 10 uM after 72 hrs; format: functional
How it was run: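 Prostate cancer cells exposed for 72 h to 0, 1 or 10 µM. Apoptosis quantified by flow cytometry after Annexin V-FITC staining.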

[30] = Antiproliferative activity against U373MG cells after 72 hrs by MTT assay; format: functional, cell-based, Homo sapiens, U-373MG ATCC; details: Homo sapiens, U373 MG, 72 h; how it was run: as §3

## CN(C)CCN1C(=O)c2cccc3cc(NC(=O)NC(=O)C(Cl)(Cl)Cl)cc(c23)C1=O
[1]
  Activity: 10.13 10^6 /uL
[2]
  Activity: inactive
[3]
  Activity: Active
[4]
  Activity: inactive
[5]
  UC50: 40 µM
[6]
  Activity: 3.21 10^3 /uL
[7]
  Activity: 1005 10^3 /uL
[8]
  Activity: 397 10^3 /uL
[9]
  Activity: >300%
[10]
  Activity: 300%
[11]
  Activity: inactive
[12]
  Activity: 9.09 10^6 /uL
[13]
  Activity: inactive
[14]
  Activity: 272%
[15]
  Activity: Active
[16]
  Activity: inactive
[17]
  Activity: 9.41 10^6 /uL
[18]
  Activity: 2.92 10^3 /uL
[19]
  Activity: 430 10^3 /uL
[20]
  Activity: inactive
[21]
  IC50: 800 nM
[22]
  Activity: 872 10^3 /uL
[23]
  IC50: 900 nM
[24]
  Activity: inactive
[25]
  IC50: 900 nM
[26]
  Activity: inactive
[27]
  Activity: 9.95 10^6 /uL
[28]
  MTD: > 160 mg/kg
[29]
  Activity: 10%
[30]
  IC50: 900 nM
